This note sets out measurements from ChEMBL document CHEMBL2331271, “Stereoselective synthesis of a new class of potent and selective inhibitors of human Δ8,7-sterol isomerase” (Bioorg Med Chem, 2013).

Molecules are shown by their SMILES. Converted amounts (≈) assume the structure as drawn. The source made the active and inactive calls. The calls are words filed in the database; no cut-off is given here.

Assay [1] deals with 3-beta-hydroxysteroid-Delta(8),Delta(7)-isomerase (Homo sapiens, UniProt Q15125). Kind of assay: Inhibition of delta8,7-sterol isomerase-mediated cholesterol biosynthesis in human HL60 cells assessed as increase in zymostenol accumulation. The assay is classed as cell-based, HL-60. The following applies: for inhibition: HL-60. An outline of the steps:
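HL-60 cells (10^6) incubated 24 h at 37 °C, 5% CO2 in lipid-free medium with 1% LPDS, with compound in ethanol at final 1 or 50 µM. Cells were then saponified in 1 M NaOH at 70 °C for 60 min, extracted into TBME with cholestane internal standard, and silylated with TSIM. The sterol pattern was read by GC-MS full scan, with sterols identified by retention time and MS against authentic samples.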

The next assay has as its system HL-60. Kind of assay: Cytotoxicity against human HL60 cells by MTT assay. The assay is classed as cell-based. An outline of the steps: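 Human leukemia HL-60 cells, kept in RPMI 1640 with 10% FBS without antibiotics at 37 °C, 5% CO2. Cytotoxicity by standard Mosmann MTT test. IC50 from dose-response curves run in triplicate, reported with 95% confidence interval and R2.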

The next assay has as its system Yarrowia lipolytica. As to the kind of experiment: Antifungal activity against Yarrowia lipolytica assessed as inhibition of fungal growth. The assay is classed as functional. An outline of the steps: (§1)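 MIC by DIN 58940-84 broth dilution, strains kept in log phase at 28 °C in yeast extract/peptone/glucose medium, 0.5 McFarland standard. Compounds in ethanol stock 0.8 mg/mL, tested at 50, 25 and 12.5 µg/mL in duplicate wells. Controls: sterility, ethanol-only, clotrimazole 0.5 µg/mL, ketoconazole series. MIC = lowest concentration giving visibly complete growth inhibition.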

The test system of another assay is Nakaseomyces glabratus. As to the kind of experiment: Antifungal activity against Candida glabrata assessed as inhibition of fungal growth. It is filed as functional. An outline of the steps: as §1
A further assay deals with Saccharomyces cerevisiae. Kind of assay: Antifungal activity against Saccharomyces cerevisiae assessed as inhibition of fungal growth. It is filed as functional. An outline of the steps: as §1
The nature of assay [2]: Selectivity index, ratio of cytotoxic IC50 against human HL60 cells to IC50 for delta8,7-sterol isomerase-mediated cholesterol biosynthesis in human HL60 cells. It is filed as functional, HL-60. The method, boiled down: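 Cytotoxicity IC50 from the HL-60 MTT test, in triplicate. Cholesterol biosynthesis IC50 came from HL-60 cells given graded inhibitor concentrations for 24 h in lipid-free medium with 1% LPDS plus 2-13C-acetate at final 62.5 µg/mL. Labelled cholesterol was measured by GC-MS (ions 372–379, 462–469), normalised to Bradford protein, and % inhibition fitted sigmoidally with bottom 0, in triplicate.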

Sequence of 3-beta-hydroxysteroid-Delta(8),Delta(7)-isomerase (Q15125 whole entry): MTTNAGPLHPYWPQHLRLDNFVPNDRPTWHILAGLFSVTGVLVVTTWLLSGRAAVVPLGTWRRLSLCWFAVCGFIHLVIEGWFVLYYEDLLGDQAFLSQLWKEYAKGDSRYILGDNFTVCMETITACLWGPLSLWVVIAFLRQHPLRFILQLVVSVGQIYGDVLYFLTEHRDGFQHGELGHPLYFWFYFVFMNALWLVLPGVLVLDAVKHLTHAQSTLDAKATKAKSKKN

As to `CC(C)CCC[C@@H](C)[C@H]1CC[C@@]2(C)[C@@H](O)[C@@H](N(C)C)CC[C@]12C`, the IC50 stood at 0.576 µM in assay [1] and 17 µM in the assay with HL-60. In addition, the MIC in the assay on Yarrowia lipolytica, in the assay with Nakaseomyces glabratus and in the assay on Saccharomyces cerevisiae was 25 µg/mL (≈ 77.3 µM) throughout.

Turning to `CC(C)CCC[C@@H](C)[C@H]1CC[C@@]2(C)C(=O)[C@@H](N3C(C)COCC3C)CC[C@]12C` (some centres undefined), the inhibition entry in assay [1] is “inactive”. For the same molecule, the MIC in the assay with Yarrowia lipolytica, in the assay on Nakaseomyces glabratus and in the assay with Saccharomyces cerevisiae was 25 µg/mL (≈ 63.8 µM) throughout.

As for `C=CCCCN(Cc1ccccc1)[C@H]1CC[C@]2(C)[C@@H]([C@H](C)CCCC(C)C)CC[C@@]2(C)[C@H]1O`, the IC50 in assay [1] stood at 0.082 µM; in the assay on HL-60 it was 17 µM. For the same molecule, the MIC in the assay on Yarrowia lipolytica, in the assay on Nakaseomyces glabratus and in the assay on Saccharomyces cerevisiae was 25 µg/mL (≈ 55.1 µM) throughout.

Consider `CC(C)CCC[C@@H](C)[C@H]1CC[C@@]2(C)[C@@H](O)[C@@H](NCc3cccnc3)CC[C@]12C`, for which the MIC with Yarrowia lipolytica, in the assay with Nakaseomyces glabratus and in the assay on Saccharomyces cerevisiae was 25 µg/mL (≈ 64.7 µM) each time.

As for `CC(C)CCC[C@@H](C)[C@H]1CC[C@@]2(C)[C@@H](O)[C@@H](NCc3ccoc3)CC[C@]12C`, the MIC in the assay on Yarrowia lipolytica, with Nakaseomyces glabratus and in the assay with Saccharomyces cerevisiae was 25 µg/mL (≈ 66.6 µM) throughout.

Turning to `Cc1cccc(N[C@H]2CC[C@]3(C)[C@@H]([C@H](C)CCCC(C)C)CC[C@@]3(C)C2=O)c1C`, the inhibition entry in assay [1] is “inactive”. Further, the MIC with Yarrowia lipolytica, in the assay on Nakaseomyces glabratus and in the assay on Saccharomyces cerevisiae was 25 µg/mL (≈ 62.9 µM) each time.

Consider `Clc1ccccc1C(c1ccccc1)(c1ccccc1)n1ccnc1` [CLOTRIMAZOLE], for which the MIC in the assay on Yarrowia lipolytica worked out at 1 µg/mL (≈ 2.9 µM); with Nakaseomyces glabratus, 2.5 µg/mL (≈ 7.25 µM); in the assay with Saccharomyces cerevisiae, 0.5 µg/mL (≈ 1.45 µM).

On to `C=CCCCN[C@H]1CC[C@]2(C)[C@@H]([C@H](C)CCCC(C)C)CC[C@@]2(C)[C@@H]1O`, for which the inhibition entry in assay [1] is “inactive”. In addition, the MIC in the assay on Yarrowia lipolytica, in the assay on Nakaseomyces glabratus and with Saccharomyces cerevisiae was 25 µg/mL (≈ 68.8 µM) each time.

Take `CC(C)CCC[C@@H](C)[C@H]1CC[C@@]2(C)[C@H](O)[C@@H](NCc3ccoc3)CC[C@]12C`: the inhibition entry in assay [1] is “inactive”. Besides, the MIC with Yarrowia lipolytica, in the assay with Nakaseomyces glabratus and in the assay with Saccharomyces cerevisiae was 25 µg/mL (≈ 66.6 µM) throughout.

In the case of `CC(C)CCC[C@@H](C)[C@H]1CC[C@@]2(C)[C@@H](O)[C@@H](NCc3cccc(Cl)c3)CC[C@]12C`, the MIC in the assay on Yarrowia lipolytica, with Nakaseomyces glabratus and in the assay on Saccharomyces cerevisiae was 25 µg/mL (≈ 59.5 µM) in each case.

Turning to `COc1ccc(CN[C@H]2CC[C@]3(C)[C@@H]([C@H](C)CCCC(C)C)CC[C@@]3(C)[C@H]2O)cc1`, the MIC in the assay on Yarrowia lipolytica, in the assay on Nakaseomyces glabratus and in the assay with Saccharomyces cerevisiae was 25 µg/mL (≈ 60.1 µM) in each case.

Regarding `CC(C)CCC[C@@H](C)[C@H]1CC[C@@]2(C)C(=O)[C@@H](NCc3cccnc3)CC[C@]12C`, the inhibition entry in assay [1] was “inactive”. The minimum inhibitory concentration (MIC) with Yarrowia lipolytica, in the assay with Nakaseomyces glabratus and in the assay on Saccharomyces cerevisiae was 25 µg/mL (≈ 65 µM) throughout.

As to `CC(C)CCC[C@@H](C)[C@H]1CC[C@@]2(C)[C@@H](O)[C@@H](N3CC(C)OC(C)C3)CC[C@]12C` (mixture of isomers), the MIC in the assay with Yarrowia lipolytica, in the assay on Nakaseomyces glabratus and with Saccharomyces cerevisiae was 25 µg/mL throughout.

As for `COc1ccc(CN[C@H]2CC[C@]3(C)[C@@H]([C@H](C)CCCC(C)C)CC[C@@]3(C)[C@H]2O)c(OC)c1`, the minimum inhibitory concentration (MIC) in the assay on Yarrowia lipolytica, in the assay on Nakaseomyces glabratus and in the assay on Saccharomyces cerevisiae was 25 µg/mL (≈ 56.1 µM) in each case.

Regarding `CC(C)CCC[C@@H](C)[C@H]1CC[C@@]2(C)[C@@H](O)[C@@H](N(C)Cc3ccccc3)CC[C@]12C`, the IC50 in assay [1] came to 0.011 µM; in the assay on HL-60, 7 µM. The MIC in the assay with Yarrowia lipolytica, in the assay with Nakaseomyces glabratus and in the assay on Saccharomyces cerevisiae was 25 µg/mL (≈ 62.6 µM) in each case. The Ratio IC50 in assay [2] was determined as 636.

Turning to `CC(C)CCC[C@@H](C)[C@H]1CC[C@@]2(C)C(=O)[C@@H](N(C)C)CC[C@]12C`, the inhibition result in assay [1] was “inactive”. For the same molecule, the MIC in the assay on Yarrowia lipolytica, with Nakaseomyces glabratus and in the assay with Saccharomyces cerevisiae was 25 µg/mL (≈ 77.7 µM) throughout.

Consider `CC(C)CCC[C@@H](C)[C@H]1CC[C@@]2(C)[C@H](O)[C@@H](NCc3ccccc3)CC[C@]12C`, for which the inhibition entry in assay [1] is “inactive”. Besides, the MIC in the assay with Yarrowia lipolytica, with Nakaseomyces glabratus and with Saccharomyces cerevisiae was 25 µg/mL (≈ 64.8 µM) each time.

In the case of `CCN[C@H]1CC[C@]2(C)[C@@H]([C@H](C)CCCC(C)C)CC[C@@]2(C)[C@H]1O`, the MIC in the assay with Yarrowia lipolytica, with Nakaseomyces glabratus and in the assay on Saccharomyces cerevisiae was 25 µg/mL (≈ 77.3 µM) in each case.

`C=CCCCN(C)[C@H]1CC[C@]2(C)[C@@H]([C@H](C)CCCC(C)C)CC[C@@]2(C)[C@H]1O`: the IC50 worked out at 0.018 µM in assay [1] and 7 µM in the assay on HL-60. For the same molecule, the MIC with Yarrowia lipolytica, in the assay with Nakaseomyces glabratus and in the assay on Saccharomyces cerevisiae was 25 µg/mL (≈ 66.2 µM) each time. In addition, the “Ratio IC50” value in assay [2] is listed as 390.

`CC(C)CCC[C@@H](C)[C@H]1CC[C@@]2(C)[C@@H](O)[C@@H](NCc3cccc(Cl)c3Cl)CC[C@]12C`: the MIC in the assay with Yarrowia lipolytica, with Nakaseomyces glabratus and in the assay with Saccharomyces cerevisiae was 25 µg/mL (≈ 55 µM) throughout.

As to `CC(C)CCC[C@@H](C)[C@H]1CC[C@@]2(C)[C@@H](O)[C@@H](NCc3ccccc3)CC[C@]12C`, the IC50 in assay [1] was 0.015 µM; with HL-60, 8 µM. Further, the MIC in the assay on Yarrowia lipolytica, with Nakaseomyces glabratus and in the assay with Saccharomyces cerevisiae was 25 µg/mL (≈ 64.8 µM) each time.

Turning to `CC(C)CCC[C@@H](C)[C@H]1CC[C@@]2(C)[C@@H](O)[C@@H](N(Cc3ccccc3)Cc3ccccc3)CC[C@]12C`, the IC50 in assay [1] is more than 1 µM; with HL-60 it was 27 µM. Moreover, the MIC in the assay with Yarrowia lipolytica, in the assay on Nakaseomyces glabratus and with Saccharomyces cerevisiae was 25 µg/mL (≈ 52.5 µM) throughout.

With `CC(C)CCC[C@@H](C)[C@H]1CC[C@@]2(C)[C@H](O)[C@@H](NCc3cccc(Cl)c3)CC[C@]12C`, the inhibition entry in assay [1] was “inactive”. The minimum inhibitory concentration (MIC) in the assay with Yarrowia lipolytica, with Nakaseomyces glabratus and in the assay on Saccharomyces cerevisiae was 25 µg/mL (≈ 59.5 µM) throughout.

Turning to `CC(C)CCC[C@@H](C)[C@H]1CC[C@@]2(C)[C@H](O)[C@@H](NCc3ccc(Cl)cc3Cl)CC[C@]12C`, the inhibition result in assay [1] was “inactive”. In addition, the MIC with Yarrowia lipolytica, in the assay on Nakaseomyces glabratus and with Saccharomyces cerevisiae was 25 µg/mL (≈ 55 µM) throughout.

In the case of `Cc1cccc(N[C@H]2CC[C@]3(C)[C@@H]([C@H](C)CCCC(C)C)CC[C@@]3(C)[C@H]2O)c1C` (mixture of isomers), the MIC with Yarrowia lipolytica, with Nakaseomyces glabratus and with Saccharomyces cerevisiae was 25 µg/mL each time.

Take `CC(C)CCC[C@@H](C)[C@H]1CC[C@@]2(C)[C@@H](O)[C@@H](NCc3ccc(Cl)cc3Cl)CC[C@]12C`: the MIC in the assay with Yarrowia lipolytica, with Nakaseomyces glabratus and with Saccharomyces cerevisiae was 25 µg/mL (≈ 55 µM) in each case.

As for `CC(C)CCC[C@@H](C)[C@H]1CC[C@@]2(C)[C@H](O)[C@@H](NCc3ccc(I)o3)CC[C@]12C`, in assay [1], the inhibition result is “inactive”. Further, the MIC in the assay with Yarrowia lipolytica, in the assay with Nakaseomyces glabratus and in the assay with Saccharomyces cerevisiae was 25 µg/mL (≈ 49.9 µM) each time.

With `CC(C)CCC[C@@H](C)[C@H]1CC[C@@]2(C)[C@H](O)[C@@H](NCc3cccc(Cl)c3Cl)CC[C@]12C`, in assay [1], the inhibition entry was “inactive”. Moreover, the MIC with Yarrowia lipolytica, with Nakaseomyces glabratus and in the assay on Saccharomyces cerevisiae was 25 µg/mL (≈ 55 µM) each time.

Turning to `C=CCCCN[C@H]1CC[C@]2(C)[C@@H]([C@H](C)CCCC(C)C)CC[C@@]2(C)[C@H]1O`, the IC50 in assay [1] came to 0.058 µM; in the assay on HL-60, 15 µM. Moreover, the MIC in the assay on Yarrowia lipolytica, in the assay on Nakaseomyces glabratus and in the assay with Saccharomyces cerevisiae was 25 µg/mL (≈ 68.8 µM) throughout.

For `CC(C)CCC[C@@H](C)[C@H]1CC[C@@]2(C)[C@@H](O)[C@@H](N3CCN(C)CC3)CC[C@]12C`, the MIC in the assay with Yarrowia lipolytica, in the assay on Nakaseomyces glabratus and in the assay with Saccharomyces cerevisiae was 25 µg/mL (≈ 66 µM) each time.

For `CC(C)CCC[C@@H](C)[C@H]1CC[C@@]2(C)[C@@H](O)[C@@H](N)CC[C@]12C`, the values for the IC50 (in assay [1]; with HL-60) were 0.581 µM and 11 µM, respectively. Also, the MIC in the assay with Yarrowia lipolytica, in the assay on Nakaseomyces glabratus and in the assay on Saccharomyces cerevisiae was 25 µg/mL (≈ 84.6 µM) in each case.

With `CC(C)CCC[C@@H](C)[C@H]1CC[C@@]2(C)[C@@H](O)[C@@H](NCc3ccc(I)o3)CC[C@]12C`, the MIC with Yarrowia lipolytica, in the assay with Nakaseomyces glabratus and with Saccharomyces cerevisiae was 25 µg/mL (≈ 49.9 µM) in each case.

As to `CC(C)CCC[C@@H](C)[C@H]1CC[C@@]2(C)C(=O)[C@@H](N3CCN(C)CC3)CC[C@]12C`, the inhibition entry in assay [1] is “inactive”. The MIC in the assay on Yarrowia lipolytica, in the assay on Nakaseomyces glabratus and with Saccharomyces cerevisiae was 25 µg/mL (≈ 66.4 µM) in each case.
